Laboratory results published in ChEMBL document CHEMBL1134307, “trans-4-[4-(Methoxyphenyl)cyclohexyl]-1-arylpiperazines: a new class of potent and selective 5-HT(1A) receptor ligands as conformationally constrained analogues of 4-[3-(5-methoxy-1,2,3,4-tetrahydronaphthalen-1-yl)propyl]-1-arylpiperazines” (J Med Chem, 2001).

How the values were obtained:
D(2) dopamine receptor = D(2) dopamine receptor (Rattus norvegicus, UniProt P61169); test: Binding affinity towards dopamine receptor D2 in rat striatal membranes; assay type: cell membranes, Striatum, Membrane
[1] = target: T1, 5-hydroxytryptamine receptor 1A (Homo sapiens, UniProt P08908); test: Binding affinity on human cloned 5-hydroxytryptamine 1A receptor transfected in human cell lines(He La)
T1 sequence (P08908 whole entry): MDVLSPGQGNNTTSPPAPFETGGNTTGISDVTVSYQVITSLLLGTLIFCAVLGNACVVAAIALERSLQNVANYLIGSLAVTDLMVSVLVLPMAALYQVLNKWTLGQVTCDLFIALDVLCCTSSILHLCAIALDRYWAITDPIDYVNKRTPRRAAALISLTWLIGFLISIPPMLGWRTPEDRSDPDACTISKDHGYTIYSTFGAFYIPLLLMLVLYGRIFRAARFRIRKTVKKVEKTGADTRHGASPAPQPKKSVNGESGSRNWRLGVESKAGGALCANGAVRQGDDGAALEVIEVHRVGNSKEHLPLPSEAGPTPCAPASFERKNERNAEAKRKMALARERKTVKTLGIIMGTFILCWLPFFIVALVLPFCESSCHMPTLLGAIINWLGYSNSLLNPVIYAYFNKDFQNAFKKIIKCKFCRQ
Procedure, shortened: (§1)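 HeLa cells stably expressing human 5-HT1A (genomic clone G-21), grown in DMEM with 10% FCS. […] Nonspecific binding with 10 µM 5-HT. Filtration through PEI-pretreated filters.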

[2] = Selectivity expressed as a ratio of affinity against Alpha 1d-Adrenoceptor to that of 5-HT1A receptor
[3] = target: T2, 5-hydroxytryptamine receptor 1A (Homo sapiens) (UniProt P08908); test: Potency (pD2) for the stimulation of [35S]GTP-gamma-S, binding on 5-hydroxytryptamine 1A receptor; assay type: functional
T2 sequence (whole entry): T1 sequence (P08908 whole entry)
Procedure, shortened: (§2)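 Membranes of HeLa cells expressing human 5-HT1A, in 20 mM HEPES, 3 mM MgCl2, 120 mM NaCl pH 7.4. Preincubated 20 min at 30 °C with 30 µM GDP and drug (0.1 nM–100 µM) or 5-HT as reference curve. [35S]GTPγS (200–250 pM) then added for 30 min at 30 °C. Nonspecific binding with 10 µM GTPγS. Curves fitted by ALLFIT to give Emax and pD2 (−log EC50).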

[4] = Selectivity expressed as a ratio of affinity against Alpha 1A-Adrenoceptor to that of 5-HT1A receptor
[5] = Selectivity expressed as a ratio of affinity against Alpha 1b-Adrenoceptor to that of 5-HT1A receptor
[6] = target: T3, Adrenergic receptor alpha-1 (Rattus norvegicus, UniProt P15823+P23944+P43140); test: Binding affinity towards alpha-1 adrenergic receptor in rat cortical membranes; assay type: cell membranes
T3 sequence (P15823 whole entry): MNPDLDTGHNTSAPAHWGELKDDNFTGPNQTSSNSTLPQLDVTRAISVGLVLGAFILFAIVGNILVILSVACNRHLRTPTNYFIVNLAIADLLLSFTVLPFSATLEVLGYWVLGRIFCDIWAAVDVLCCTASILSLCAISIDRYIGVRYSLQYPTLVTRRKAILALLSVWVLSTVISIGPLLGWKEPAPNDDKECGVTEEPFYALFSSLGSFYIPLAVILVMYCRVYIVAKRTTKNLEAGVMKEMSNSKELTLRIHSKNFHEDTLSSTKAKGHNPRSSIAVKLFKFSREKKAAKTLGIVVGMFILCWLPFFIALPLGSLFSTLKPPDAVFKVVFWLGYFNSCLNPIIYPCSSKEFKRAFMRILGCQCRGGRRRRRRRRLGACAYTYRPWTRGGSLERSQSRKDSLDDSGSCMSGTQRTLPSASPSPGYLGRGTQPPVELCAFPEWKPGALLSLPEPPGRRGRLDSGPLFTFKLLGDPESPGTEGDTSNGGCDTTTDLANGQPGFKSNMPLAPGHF
T3 sequence (P23944 whole entry): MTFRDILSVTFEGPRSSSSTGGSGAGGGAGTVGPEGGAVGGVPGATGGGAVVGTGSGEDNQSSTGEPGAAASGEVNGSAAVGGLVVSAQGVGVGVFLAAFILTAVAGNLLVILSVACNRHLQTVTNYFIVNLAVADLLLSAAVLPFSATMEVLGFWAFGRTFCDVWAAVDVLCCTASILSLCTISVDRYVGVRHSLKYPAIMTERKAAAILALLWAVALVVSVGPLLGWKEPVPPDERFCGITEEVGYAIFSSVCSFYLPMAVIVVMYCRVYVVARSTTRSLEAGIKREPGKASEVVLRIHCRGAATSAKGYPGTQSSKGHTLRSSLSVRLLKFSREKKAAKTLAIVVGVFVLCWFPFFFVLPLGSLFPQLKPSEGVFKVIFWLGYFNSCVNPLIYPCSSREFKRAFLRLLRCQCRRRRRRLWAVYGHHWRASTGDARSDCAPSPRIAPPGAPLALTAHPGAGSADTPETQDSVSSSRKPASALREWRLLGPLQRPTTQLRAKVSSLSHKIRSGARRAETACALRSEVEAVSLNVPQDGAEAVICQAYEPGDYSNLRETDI
T3 sequence (P43140 whole entry): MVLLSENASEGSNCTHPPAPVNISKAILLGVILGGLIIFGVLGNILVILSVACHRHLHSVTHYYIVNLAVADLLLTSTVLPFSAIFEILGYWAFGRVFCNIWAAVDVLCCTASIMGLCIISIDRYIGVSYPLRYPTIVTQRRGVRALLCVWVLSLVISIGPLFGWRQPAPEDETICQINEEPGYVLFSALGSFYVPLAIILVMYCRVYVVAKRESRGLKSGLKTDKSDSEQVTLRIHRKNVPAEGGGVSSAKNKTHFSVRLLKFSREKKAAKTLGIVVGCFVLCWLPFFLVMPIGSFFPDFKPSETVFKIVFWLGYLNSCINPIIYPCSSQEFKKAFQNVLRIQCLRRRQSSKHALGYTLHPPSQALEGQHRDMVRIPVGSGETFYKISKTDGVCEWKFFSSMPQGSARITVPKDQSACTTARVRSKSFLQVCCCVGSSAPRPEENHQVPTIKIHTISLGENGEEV

[7] = target: T2, 5-hydroxytryptamine receptor 1A (Homo sapiens); test: Maximal stimulation was expressed as percentage of the maximal 5-HT response in the [35S]GTP-gamma-S, binding assay on 5-hydroxytryptamine 1A receptor; assay type: functional; procedure, shortened: as §2
[8] = target: T1, 5-hydroxytryptamine receptor 1A; test: Binding affinity on human cloned 5-hydroxytryptamine 1A receptor transfected in human cell lines (He La); assay type: cell-based, Cell line; procedure, shortened: as §1

Chain of D(2) dopamine receptor (P61169 whole entry): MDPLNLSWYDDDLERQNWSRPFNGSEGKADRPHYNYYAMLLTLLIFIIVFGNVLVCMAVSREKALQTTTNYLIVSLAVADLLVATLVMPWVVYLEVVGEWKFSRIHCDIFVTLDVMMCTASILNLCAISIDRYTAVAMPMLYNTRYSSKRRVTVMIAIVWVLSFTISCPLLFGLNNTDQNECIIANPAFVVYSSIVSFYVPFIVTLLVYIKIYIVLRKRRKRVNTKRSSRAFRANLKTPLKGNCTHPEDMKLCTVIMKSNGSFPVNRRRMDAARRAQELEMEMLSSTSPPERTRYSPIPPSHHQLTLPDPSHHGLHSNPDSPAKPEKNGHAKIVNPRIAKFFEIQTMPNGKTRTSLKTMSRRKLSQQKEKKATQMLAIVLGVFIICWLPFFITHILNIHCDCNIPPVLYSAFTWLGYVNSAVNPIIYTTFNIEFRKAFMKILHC

Ki (D(2) dopamine receptor)	Ki [1]	Selectivity [2]	pD2 [3]	Selectivity [4]	Selectivity [5]	Ki [6]	Emax [7]	Ki [8]	Compound
450 nM	3 nM	4	7.87	0.5	1	833 nM	86.3%		COc1cccc2c(CCCN3CCN(c4ccccn4)CC3)cccc12
117 nM		74	10.2	4	98	55 nM	98.2%	0.08 nM	COc1cccc2c1CCCC2CCCN1CCN(c2ccccn2)CC1 (stereo unspecified)

Second part, the molecule before the results:

Compound	Ki (D(2) dopamine receptor)	Ki [1]	Selectivity [2]	pD2 [3]	Selectivity [4]	Selectivity [5]	Ki [6]	Emax [7]	Ki [8]
COc1cccc2c(CCCNCCOc3ccccn3)cccc12	378 nM	0.86 nM	97	8.2	17	314	1300 nM	48%	
COc1cccc(C2CCC(N3CCN(c4ccccc4OC)CC3)CC2)c1 (stereo in doubt; trans)	60 nM	0.21 nM					312 nM		
COc1cccc(C2CCC(NCCOc3ccccn3)CC2)c1 (stereo in doubt)	586 nM	3.77 nM					> 850 nM		
COc1cccc2c1CCCC2CCCNCCOc1ccccn1 (stereo unspecified)	> 850 nM	0.23 nM	55	10.2	2	115	83 nM	86.8%	
COc1cccc(C2CCC(N3CCN(c4ccccn4)CC3)CC2)c1 (trans isomer)	2190 nM	0.2 nM					767 nM		
